Source: PubChem
SMARCA2 act: SMARCA2 (BRM) function activators, primary screen, cell-based, luminescence, high throughput; MG213 cells, MMTV-luciferase reporter, dexamethasone, overnight; activation, % at 9.1 µM; 370,000 tested, 1% active; AID 652017, 2013; in the data active means activation above about 7.8%
DAX1 inh-1: DAX1 (NR0B1) inhibitors on StAR promoter, primary screen, cell-based, luminescence, SF-1 (NR5A1), full-length DAX-1; inhibition, % at 6.8 µM; HEK293T StAR-luciferase reporter, SF-1/DAX-1 repression relief; 370,000 tested, 1.1% active;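 active means inhibition above the mean over all tested compounds plus 3 SD, cut at about 3.6% in these data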;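 further: higher inhibition means more luminescence from relief of DAX-1 repression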
NR2E3 ag-1: inhibitors of NR2E3-RetCOR corepressor binding, primary screen, NR2E3 agonist project, biochemical, TR-FRET, GST-NR2E3, biotin-RetCOR; Photoreceptor-specific nuclear receptor (Homo sapiens), Q9Y5X4; 1536-well; inhibition of corepressor binding, % at 4.78 µM; 320,000 tested, 0.12% active;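 active means percent inhibition above the cutoff of mean plus 3 SD of all tested compounds, set per screening campaign, cut at about 20% in these data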
Target sequence (Q9Y5X4 whole entry, looked up): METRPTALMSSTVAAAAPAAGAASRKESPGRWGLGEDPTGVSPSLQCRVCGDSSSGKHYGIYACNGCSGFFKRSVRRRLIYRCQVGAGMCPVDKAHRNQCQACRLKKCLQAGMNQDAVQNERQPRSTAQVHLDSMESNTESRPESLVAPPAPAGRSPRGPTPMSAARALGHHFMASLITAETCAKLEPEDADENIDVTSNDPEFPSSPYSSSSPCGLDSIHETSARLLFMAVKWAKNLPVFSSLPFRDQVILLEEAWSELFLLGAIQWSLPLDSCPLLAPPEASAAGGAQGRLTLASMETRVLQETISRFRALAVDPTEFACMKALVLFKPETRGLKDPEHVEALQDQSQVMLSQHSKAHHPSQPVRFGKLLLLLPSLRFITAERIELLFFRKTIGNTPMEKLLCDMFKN
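System: GST-tagged NR2E3 plus biotinylated RetCOR corepressor; Amount: 1.35 nM GST-tagged NR2E3 final; Dosing: single nominal compound dose of 4.8 µM; Schedule: 5 h incubation at 4 °C; Technique: TR-FRET with europium anti-GST and streptavidin-D2, 340 nm excitation; Controls: biotin wells as high control, 0.6% DMSO wells as low control.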
DAX1 inh-2: DAX1 (NR0B1) inhibitors, primary screen, cell-based, HEK293, Gal4-DAX1, luciferase luminescence; Nuclear receptor subfamily 0 group B member 1 (Homo sapiens), P51843; inhibition, % at 6.75 µM; 340,000 tested, 0.99% active; HEK293 Gal4-DAX1 luciferase reporter;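 active means inhibition above the mean over all tested compounds plus 3 SD, cut at about 4.2% in these data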;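 further: inhibition shows as a rise in luminescence from relieved DAX1 repression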
Target sequence (P51843 207-470 limits assumed): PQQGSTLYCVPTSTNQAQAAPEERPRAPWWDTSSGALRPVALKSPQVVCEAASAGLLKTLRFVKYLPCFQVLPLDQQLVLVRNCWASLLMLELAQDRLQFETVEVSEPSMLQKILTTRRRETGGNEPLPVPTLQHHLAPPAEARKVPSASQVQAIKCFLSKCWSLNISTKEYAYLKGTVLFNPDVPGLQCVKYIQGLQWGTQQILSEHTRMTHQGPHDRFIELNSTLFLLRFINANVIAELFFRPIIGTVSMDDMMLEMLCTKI
NR2E3 ag-2: NR2E3 agonists in two-hybrid cells, primary screen, cell-based, luminescence, CHO-S, Gal4-NCOR/VP16-NR2E3 | AID 602229, 2012 | Photoreceptor-specific nuclear receptor (Homo sapiens), Q9Y5X4 | 360,000 tested, 0.35% active | inhibition of corepressor binding, % at 3.98 µM | luciferase;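 active means inhibition above the mean of all tested compounds plus 3 SD, cut at about 70% in these data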;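 further: higher means lower luciferase signal from less NR2E3 corepressor binding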
GASC-1 inh: inhibitors of GASC-1 histone demethylase, primary screen, biochemical, fluorescence, DELFIA europium. Lysine-specific demethylase 4C (Homo sapiens), Q9H3R0. GST-JMJD2C(1-420) H3K9me3 demethylation. inhibition, % at 2.35 µM. 330,000 tested, 0.069% active. AID 2099, 2009;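 active means more than half of a compound's replicate wells show inhibition beyond 50%, single wells judged on their own value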;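 further: signal counts dimethyl H3K9 product captured on neutravidin plate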
A number is an active result; 0 = inactive; - = no result shown. Compounds with a hit are over-represented: about 3.2% of the library has one in this group of screens.

SMILES	SMARCA2 act	DAX1 inh-1	NR2E3 ag-1	DAX1 inh-2	NR2E3 ag-2	GASC-1 inh
Cc1cc(C)n(CC(=O)NNC(=O)c2cccc(C(F)(F)F)c2)n1	0	0	0	0	0	0
CC(=O)c1c(C)[nH]c(C(=O)OCc2ccccc2)c1C	0	0	0	0	0	0
Cc1cc2nc(-c3ccc(SCC(=O)Nc4ccc(S(=O)(=O)N5CCCC5)cc4)nc3)[nH]c2cc1C	0	3.7	0	0	0	0
Cc1cccc(N2C(=O)C3C4C=CC(C4)C3C2=O)c1 (stereo not drawn)	0	0	0	0	0	53.6
Cc1ccccc1NC(=O)C1Cc2ccccc2CN1C(=O)c1ccco1 (stereo not drawn)	0	0	0	5.4	0	0
COc1ccc(-c2cc(CS(=O)(=O)c3ccccc3)on2)cc1	0	0	0	4.5	0	0
O=C(Nc1ccccc1)c1cc2ccccc2s1	0	4.2	-	0	0	-
O=C(Nc1ccc2sccc2c1)c1cccc(N2C(=O)CCC2=O)c1	0	4.2	0	0	0	0
COc1cccc(/C=C(\C#N)c2nc3ccccc3[nH]2)c1OCC(=O)O	0	0	0	0	0	0
CC(NC(=O)CSc1ncccc1C(=O)O)C1CC2CCC1C2 (stereo not drawn)	0	0	0	5.1	0	0
COC(=O)C1=CN(c2ccc(OC)cc2)C(N)=C(C#N)C1c1ccccc1F (stereo not drawn)	0	3.8	-	-	-	-
Cc1sc2nc(CN3CCCC3)nc(N3CCN(S(=O)(=O)c4cccs4)CC3)c2c1C	0	0	0	4.7	0	0
COC(=O)[C@]12C[C@H](CC(=O)NCc3ccc(C)o3)C(=O)N(Cc3cccc4ccccc34)C1=C[C@H](C1CCCC1)O[C@@H]2C	0	0	-	-	-	-
COc1ccc(-c2nc(CN3CCN(Cc4cccc(Cl)c4)CC3)c(C)o2)cc1	0	0	0	5.8	0	0
COc1ccc(C2CC(=O)C(c3ccccc3C)=CN2Cc2ccccc2)cc1 (stereo not drawn)	0	0	-	-	-	-
NC(=O)CCn1cnc2ccccc21	0	0	0	4.3	0	0
Nc1cc(=O)[nH]c(SCC(=O)Nc2ccc(S(=O)(=O)N3CCCC3)cc2)n1	0	0	-	4.3	0	0
COc1cccc(C(=O)O/N=C(\N)c2ccncc2)c1	7.8	0	0	0	0	0
CCOc1ccc(C(=O)NCCCCNC(=O)c2ccc(OCC)cc2)cc1	0	0	0	0	0	0
O=C(NC1CCCCN(Cc2cccc(Cl)c2)C1=O)c1cccs1 (stereo not drawn)	0	0	-	-	-	-
CCCc1cc(C(=O)Nc2cccc(C(C)=O)c2)no1	7.9	0	0	0	0	0
O=C(c1ccc(-c2cccc(Cl)c2Cl)o1)N1CCOCC1	0	4.0	0	0	0	0
Nc1ncnc2c1ncn2C1C=C(CO)C(O)C1O (stereo not drawn)	-	-	-	7.6	74	-
CC(=O)C1=C(C)NC(SCC(=O)c2cc(Cl)ccc2Cl)=C(C#N)C1c1ccco1 (stereo not drawn)	0	0	0	0	0	0
Cc1ccc(-n2c(SCC(=O)c3ccc(O)c(O)c3)nnc2-c2ccccc2)cc1	0	0	-	-	-	-
SMILES	SMARCA2 act	DAX1 inh-1	NR2E3 ag-1	DAX1 inh-2	NR2E3 ag-2	GASC-1 inh
COc1cccc(NC(=O)C2=COCCO2)c1	0	3.7	0	0	0	0
O=C(O)Cn1cc(C(=S)N2CCCCC2)c2ccccc21	0	0	0	6.2	0	0
COc1ccccc1Cc1c(-c2ccc(Cl)cc2)nc2ccc(C)cn12	0	0	-	-	-	-
CN(C)S(=O)(=O)c1cccc(C(=O)NCCc2ccccc2)c1	0	3.8	0	0	0	0
NC(=O)CNC(=O)c1ccc(Cl)cc1	0	0	0	5.6	0	0
CCOC(=O)c1cn2nc(Oc3ccc(OC)cc3)ccc2n1	0	0	0	0	0	0
C/C(=N\NC(=O)COc1ccccc1-c1ccccc1)c1ccccn1	0	4.0	0	0	0	0
COC(=O)[C@]12C[C@H](CC(=O)NCC34CC5CC(CC(C5)C3)C4)C(=O)N(Cc3cccc4ccccc34)C1=C[C@H](C1CCCC1)O[C@@H]2C	0	0	-	-	-	-
COc1cc(S(=O)(=O)n2cnc(C)c2)ccc1Br	0	0	0	0	0	0
Cc1cn(S(=O)(=O)c2ccc(Br)c3ccccc23)cn1	-	-	31.0	-	-	0
COc1cccc(/C=N/n2c(SC)nnc2-c2ccccc2)c1O	0	0	0	4.6	0	0
C/C(=N\NC(=O)c1ccn(C)n1)c1ccc(NC(=O)C2CCCC2)cc1	0	0	0	6.6	0	0
C[C@H](O)[C@@H]1CN2CCc3ccc(-c4ccc5c(c4)OCO5)cc3[C@@H]2C[C@@H]1N(C)CC1CCCCC1	0	0	-	-	-	-
COc1ccc(NC(=O)NC2CCCCCCC2)cc1OC	0	4.4	0	0	0	0
Cc1cccc(/C(N)=N/OC(=O)c2ccncc2)c1	0	9.4	-	0	0	0
CC(COc1ccccc1C#N)CN1CCC(C(O)(c2ccccc2)c2ccccc2)CC1 (stereo not drawn)	0	0	-	-	-	-
Cc1cc(C)n2nc(C(=O)Nc3ccc4c(c3)OCO4)nc2n1	0	0	0	0	0	0
O=c1[nH]cnc2c1c(-c1ccccc1)cn2-c1ccccc1	0	0	0	0	0	62.2
COc1ccc(S[C@]2(C(=O)N3CCCC3)CC(=O)N(C(=O)CCc3ccccc3)[C@@H]2c2ccc(OC)cc2)cc1	0	0	-	-	-	-
Cc1ccnc(NC(=O)C2CC(=O)N(Cc3ccccc3)C2)c1 (stereo not drawn)	0	4.3	0	0	0	0
CCOc1cccc2c1OC1(C)CC2NC(=O)N1c1cccc(C(=O)NCc2ccccn2)c1 (stereo not drawn)	0	0	0	0	0	0
COc1ccc(-c2noc(C3CCCN(C(=O)Nc4ccc(Cl)cc4)C3)n2)cc1 (stereo not drawn)	0	0	-	-	-	-
Cc1noc(C)c1NC(=O)Nc1ccc2c(c1)C(=O)N(C)[C@H]1CC[C@H](CC(=O)NCc3ccc(Cl)cc3)O[C@@H]1CO2	0	0	-	-	-	-
Cc1cccc(-c2cccc3c4c([nH]c23)[C@@H]2C[C@H]3[C@@H](C(=O)N2CC4)[C@H](C)ON3C)c1	0	0	-	-	-	-
COc1ccc(-c2nc3ccc(N4CCN(C)CC4)cc3c(=O)[nH]2)cc1	0	0	0	5.0	0	0
CC(=O)Nc1ccc(S(=O)(=O)NNC(=O)c2ccc(C)cc2)cc1	0	0	0	0	0	0
C[C@@H]1Cn2cnc(C(=O)NCC(=O)OC(C)(C)C)c2C(=O)N1	0	0	-	0	0	-
O=C(COC(=O)c1ccc(F)cc1F)Nc1cccc(S(=O)(=O)N2CCOCC2)c1	0	3.6	-	0	0	-
Cc1ccc(CN2CCC(CNC(=O)Nc3ccccc3F)CC2)cc1	0	0	0	4.4	0	0
